High-throughput results as filed in PubChem.
Sampled rows, rich in hits. Any-hit rate of the full collection: about 3.1%.
ATG4B inh = ATG4B protease inhibitors, primary screen, biochemical, fluorescence, uHTS; Cysteine protease ATG4B (Homo sapiens), Q9Y4P1; ATG4B cleavage of LC3-PLA2, NBD-HPC fluorescence, 1 h; inhibition, % at 8.33 µM; 340,000 tested, 0.51% active; AID 504462, 2011; in the data active = inhibition above about 40%
MBD2 DNA inh = inhibitors of MBD2 binding to methylated DNA, primary screen, biochemical, TR-FRET, DNA-binding domain, human; Methyl-CpG-binding domain protein 2 (Homo sapiens), Q9UBB5; MBD2 binding to methylated oligonucleotide; inhibition, % at 4.4 µM; 370,000 tested, 0.31% active; in the data active = inhibition above about 13%
LEDGF integ inh = blockers of LEDGF/p75-dependent integrase strand transfer – biochemical, TR-FRET, high throughput, primary screen; 370,000 tested, 0.64% active; TR-FRET IN-LEDGF/p75 DNA integration, Eu/Cy5; inhibition, % at 3.7 µM; HIV-1 integrase (with human LEDGF/p75);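 active = inhibition above the screen-wide mean plus 3 SD, cut at about 13% in these data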;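 also: signal is the Cy5 over europium emission ratio at 671 and 618 nm; 0% = plate median of compound wells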
rCAG RNA binder = binders of r(CAG) RNA repeats, primary screen, biochemical, fluorescence; r(CAG) RNA repeat, TO-PRO-1 dye displacement fluorescence; AID 651821, 2012; 370,000 tested, 1.3% active; inhibition, % at 3 µM;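 active = inhibition above the plate cutoff, the mean of all test compounds on that plate plus 3 SD, cut at about 35% in these data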;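 also: 0% = DMSO alone and 100% = 100 µM mitoxantrone as full dye displacement; higher means more dye released from RNA so lower well fluorescence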
CSN inh = inhibitors of CSN-mediated cullin deneddylation, primary screen, biochemical, fluorescence polarization, uHTS; AID 651999, 2013; inhibition, % at 12.5 µM; 360,000 tested, 0.38% active; Purified CSN, SCF-Nedd8-OG deneddylation; COP9 signalosome complex subunit 5 (Homo sapiens), Q92905;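 active = pattern-corrected inhibition above about 35%, with an unprinted fluorescence ratio check between 0.5 and 1.5, limit read from the data, passing the limit was not always enough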;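 also: 0% = enzyme with substrate and 100% = substrate without enzyme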
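Material: purified human Csn5 enzyme expressed in HEK293T cells / Medium: Tris buffer pH 7.5, NaCl, DTT, Tween-20, trehalose, ovalbumin / Compound dosing: 12.5 µM single point / Schedule: 90 min incubation of compound, enzyme and substrate at room temperature / Signal: fluorescence polarization of the substrate / Control set: no-enzyme wells high, enzyme-with-substrate wells low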
UHRF1 binding = UHRF1 methylated DNA binding inhibitors, primary screen, counter-screen for MBD2 inhibitor project, biochemical, TR-FRET, human UHRF1, single concentration. 370,000 tested, 0.75% active. AID 687016, 2013. UHRF1 binding to methylated oligo. inhibition, % at 4.4 µM; in the data active = inhibition above about 21%;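 also: UHRF1 SRA domain binding a hemimethylated CpG hairpin DNA probe; 0% = median of test compound wells and 100% = reference inhibitor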
Target sequence (Q96T88 whole entry, looked up, the tested form may be a part): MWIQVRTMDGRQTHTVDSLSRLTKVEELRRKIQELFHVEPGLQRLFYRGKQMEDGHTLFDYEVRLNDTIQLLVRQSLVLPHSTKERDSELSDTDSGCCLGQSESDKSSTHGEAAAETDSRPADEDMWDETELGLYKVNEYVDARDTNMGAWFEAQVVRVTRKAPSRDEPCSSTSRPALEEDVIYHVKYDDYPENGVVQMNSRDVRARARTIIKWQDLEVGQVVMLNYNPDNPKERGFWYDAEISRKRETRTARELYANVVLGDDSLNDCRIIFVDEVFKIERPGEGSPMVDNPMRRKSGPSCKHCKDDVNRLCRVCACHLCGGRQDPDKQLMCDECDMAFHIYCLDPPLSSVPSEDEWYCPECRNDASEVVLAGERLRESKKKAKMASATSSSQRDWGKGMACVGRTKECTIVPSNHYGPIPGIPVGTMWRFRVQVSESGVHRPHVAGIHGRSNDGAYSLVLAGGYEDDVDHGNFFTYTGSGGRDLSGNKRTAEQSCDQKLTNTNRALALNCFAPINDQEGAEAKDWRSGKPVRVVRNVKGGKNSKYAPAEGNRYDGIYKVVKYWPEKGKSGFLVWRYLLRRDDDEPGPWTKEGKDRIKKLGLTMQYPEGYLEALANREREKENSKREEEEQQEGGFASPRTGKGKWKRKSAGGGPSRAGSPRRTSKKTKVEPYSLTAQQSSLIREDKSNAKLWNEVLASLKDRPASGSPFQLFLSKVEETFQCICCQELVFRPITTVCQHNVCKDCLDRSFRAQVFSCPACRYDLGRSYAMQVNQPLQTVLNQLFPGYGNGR
rCAG bind conf = small molecules binding CAG repeat RNA – biochemical, fluorescence, confirmation; shares compounds with rCAG RNA binder; r(CAG) RNA repeat, TO-PRO-1 dye displacement fluorescence; inhibition, % at 3 µM; 4,300 tested, 70% active; AID 652065, 2013;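 active = inhibition above a per-plate cutoff, the mean inhibition of sample wells plus 3 SD, cut at about 35% in these data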;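 also: loss of TO-PRO-1 fluorescence as compound displaces dye from 1x1 AA loop RNA; 0% = DMSO only wells and 100% = 100 µM mitoxantrone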
DNA CAG counter = displacement of TO-PRO-1 from CAG DNA duplex, counter-screen for rCAG RNA repeat binder project, biochemical, fluorescence, TO-PRO-1 dye, d(CAG) DNA oligo; shares compounds with rCAG RNA binder; 4,300 tested, 94% active; AID 652068, 2013; d(CAG) DNA oligo TO-PRO-1 dye displacement; inhibition, % at 3 µM;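 active = inhibition above its plate's cutoff, the mean test-well inhibition plus 3 SD, cut at about 4.8% in these data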;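 also: 0% = DNA dye mix with DMSO and 100% = 100 µM mitoxantrone; hits displace the dye from DNA and so lower well fluorescence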
dCAG dye DR = inhibitors of DNA CAG/GTC TO-PRO-1 complex, dose response, counter-screen for rCAG RNA repeat binder project, biochemical, fluorescence, TO-PRO-1 dye | shares compounds with rCAG RNA binder | DNA CAG/GTC duplex TO-PRO-1 dye displacement fluorescence | IC50, µM | 250 tested, 20% active; in the data active = IC50 below about 10 µM
CSN5 deneddyl = Csn5 deneddylation inhibitors, confirmation, biochemical, fluorescence polarization, single concentration, SCF-Nedd8OG substrate. shares compounds with CSN inh. Csn5 deneddylation of SCF-Nedd8OG, 90 min. inhibition, % at 16.6 µM. 540 tested, 62% active. AID 720654, 2013; in the data active = inhibition above about 50%;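 also: 0% = DMSO with enzyme and 100% = no enzyme wells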
MMP-2 counter = MMP-2 protease inhibition counter-screen, confirmation, counter-screen for CSN deneddylation inhibitor project, biochemical, fluorescence, single concentration; 540 tested, 33% active; AID 720655, 2013; shares compounds with CSN inh; recombinant MMP-2, FRET substrate fluorescence, 60 min; inhibition, % at 16.6 µM;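 active = corrected plate-normalized z-score of 5 or more, or -5 or less, or inhibition of 15% or more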;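 also: plate controls were DMSO wells with enzyme for no effect and buffer wells lacking MMP-2 for full effect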
Thrombin counter = thrombin (bovine) inhibition, counter-screen for CSN hits | shares compounds with CSN inh | bovine thrombin cleavage of Ub4-pepOG, fluorescence polarization | inhibition, % at 16.6 µM | 540 tested, 49% active | AID 720656;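 active = inhibition at or above a set limit, with a fluorescence interference ratio between 0.5 and a set maximum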
UHRF1 DNA bind = UHRF1 methylated DNA binding inhibitors, counter-screen for MBD2 inhibitor project, biochemical, TR-FRET, human UHRF1. shares compounds with MBD2 DNA inh. UHRF1 binding to methylated oligonucleotide. inhibition, % at 4.4 µM. 1,000 tested, 25% active; in the data active = inhibition above about 21%;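 also: UHRF1 SRA domain binding a labeled hemimethylated CpG hairpin DNA; 0% = vehicle only and 100% = reference inhibitor with vehicle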
MBD2 confirm = inhibitors of MBD2 binding to methylated DNA, confirmation, biochemical, TR-FRET, DNA-binding domain, human; TR-FRET MBD2-DBD binding to methylated oligonucleotide; AID 720531, 2013; inhibition, % at 4.4 µM; 1,000 tested, 26% active; shares compounds with MBD2 DNA inh
IN multimer up = HIV-1 IN multimer formation enhancers, counter-screen for LEDGF/p75 integration inhibitor project, biochemical, TR-FRET; shares compounds with LEDGF integ inh; TR-FRET HIV-1 integrase multimerization; activation, % at 7.7 µM; 2,000 tested, 17% active; AID 1053131, 2014; in the data active = activation above about 8.9%
TRFRET interf = TR-FRET optical interference artefacts, confirmation, artefact control for LEDGF/p75-dependent integration inhibitor project, biochemical, HIV-1 IN multimerization; shares compounds with LEDGF integ inh; TR-FRET optical interference counterscreen; inhibition, % at 7.7 µM; 2,000 tested, under 10 active; AID 1053135, 2014;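 active = inhibition above the mean over all tested compounds plus 3 SD, which no compound reached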;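 also: 0% = integrase with antibodies and DMSO and 100% = antibodies without integrase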
LEDGF integ conf = inhibitors of HIV-1 IN-LEDGF/p75 DNA integration, confirmation, biochemical, TR-FRET; TR-FRET LEDGF/p75-dependent HIV-1 integration; 2,000 tested, 36% active; shares compounds with LEDGF integ inh; inhibition, % at 3.7 µM
Numbers without * were called inactive; i = inactive; . = no result shown; ! = a repeat was not active. Rule as the data show it, unless noted: active = inhibition above about 14%; inactive = the rest.

SMILES	ATG4B inh	MBD2 DNA inh	LEDGF integ inh	rCAG RNA binder	CSN inh	UHRF1 binding	rCAG bind conf	DNA CAG counter	IN multimer up	TRFRET interf	LEDGF integ conf	others
O=C(CCn1nnc(-c2cccs2)n1)NCc1cccs1	.	2	-2	-1	.	0	.	.	.	.	.
NC1=NC(=O)/C(=C\c2ccco2)S1	1	24*	62*	37*	36*	68*	15	5.7*	30*	-106	50*	CSN5 deneddyl=70*;MMP-2 counter=17*;Thrombin counter=-6;UHRF1 DNA bind=47*;MBD2 confirm=24*
O=C(CCCN1C(=O)/C(=C/c2ccco2)SC1=S)Nc1ccccc1C(=O)O	22	27*	39*	88*	39*	82*	83*	49*	9.7*	-36	27*	CSN5 deneddyl=83*;MMP-2 counter=25*;Thrombin counter=32*;UHRF1 DNA bind=52*;MBD2 confirm=16*
O=[N+]([O-])c1ccc(NCCCN2CCC(C(O)(c3ccccc3)c3ccccc3)CC2)cc1	.	-7	4	5	.	5	.	.	.	.	.
COc1ccc(C2=NN(c3ccccc3)C(=O)/C2=C\c2ccc(O)c(OC)c2)cc1	8	6	17*	57*	0	14	66*	29*	1	-5	-2
O=C(COC(=O)Cc1cccc(C(F)(F)F)c1)NCc1ccco1	1	17*	11	8	18	35*	.	.	.	.	.	UHRF1 DNA bind=21*;MBD2 confirm=6
O=S(=O)(Nc1nc(-c2ccco2)c(-c2ccco2)s1)c1ccc(F)cc1F	.	23*	35*	62*	39*	59*	53*	20*	1	-5	10	UHRF1 DNA bind=11;MBD2 confirm=4
COc1ccc(C2CC(=O)C(c3cccc(C)c3)=CN2Cc2ccccc2)cc1 (stereo unspecified)	.	4	1	3	.	0	.	.	.	.	.
COc1cccc(/C=C2\CC3(OC(=O)c4ccc(Cl)cc4)CCCN2C3)c1 (stereo unspecified)	.	-2	3	1	.	5	.	.	.	.	.
COc1ccc(-n2c(SC/C=C/c3ccccc3)nnc2-c2cccs2)cc1	.	5	4	5	.	0	.	.	.	.	.
Nc1scc2c(C(=O)N/N=C/c3ccc(Cl)cc3)nn(-c3ccccc3)c(=O)c12	-4	-3	13*	41*	3	7	25	16*	4	-15	11
c1coc(-c2ccc3nncn3c2)c1	.	39*	57*	47*	43	76*	46*	18*	23*	-116	73*	dCAG dye DR=i;UHRF1 DNA bind=62*;MBD2 confirm=34*
CNc1ccc(Br)cc(C(=O)/C=C/c2ccc(OC)cc2)c1=O	1	8	30*	42*	24	12	40*	15*	3	-16	27*
O=C(Nc1ccc(CN2CCOCC2)cc1)c1cccc(-c2cc3ccccc3oc2=O)c1	-30	6	-4	-1	4	6	.	.	.	.	.
Cc1ccc(-c2nnc(SCC(=O)NN=Cc3c[nH]c4ccccc34)n2-c2ccccc2)cc1	.	1	6	8	.	1	.	.	.	.	.
COc1ccc(CN2CCC(CNC(=O)Nc3ccc(Cl)cc3)CC2)cc1	.	5	-1	4	.	2	.	.	.	.	.
Oc1cccc(CN2CCOCC2)c1O	5	45*	78*	41*	1	85*	3	0	11*	-40	35*	UHRF1 DNA bind=6;MBD2 confirm=5
